# From ChEMBL document CHEMBL4406880, “Design, synthesis, and bioactivity of dihydropyrimidine derivatives as kinesin spindle protein inhibitors” (Bioorg Med Chem, 2019)
# Experiments:
# Type in all cases: functional
# CCRF-CEM = test: Growth inhibition of human CCRF-CEM cells assessed as growth percentage at 10 uM incubated for 48 hrs by sulforhodamine B assay relative to control; details: read-out: Activity
# In short: (§1)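 NCI-60 one-dose screen: cells in RPMI 1640 with 5% FBS and 2 mM L-glutamine, plated at 5,000–40,000 cells/well and preincubated 24 h at 37 °C, 5% CO2. Compound is added from a DMSO stock to a final 10 µM and incubated 48 h. Cells are TCA-fixed and stained with sulforhodamine B, read at 515 nm. Output is % growth versus untreated control, with a time-zero plate.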
# MOLT-4 = test: Growth inhibition of human MOLT4 cells assessed as growth percentage at 10 uM incubated for 48 hrs by sulforhodamine B assay relative to control; details: MOLT-4, 48 h, read-out: Activity
# In short: (§2)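 NCI-60 one-dose screen. Cells in RPMI 1640 with 5% FBS and 2 mM L-glutamine, seeded at 5,000–40,000 cells/well according to doubling time, and preincubated overnight at 37 °C, 5% CO2. A time-zero plate was TCA-fixed at drug addition. Compound from DMSO stock, final 10 µM, 48 h; DMSO vehicle controls. Fixation with TCA, 10% final (16% for suspension cells). SRB stain, Tris solubilization, A515. Result given as % growth versus untreated cells.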
# HOP-92 = test: Growth inhibition of human HOP92 cells assessed as growth percentage at 10 uM incubated for 48 hrs by sulforhodamine B assay relative to control; details: HOP-92, 48 h, read-out: Activity; in short: as §2
# NCI-H23 = test: Growth inhibition of human NCI-H23 cells assessed as growth percentage at 10 uM incubated for 48 hrs by sulforhodamine B assay relative to control; details: NCI-H23, 48 h, read-out: Activity; in short: as §2
# COLO 205 = test: Growth inhibition of human COLO205 cells assessed as growth percentage at 10 uM incubated for 48 hrs by sulforhodamine B assay relative to control; details: COLO 205, 48 h, read-out: Activity; in short: as §1
# HCC 2998 = test: Growth inhibition of human HCC2998 cells assessed as growth percentage at 10 uM incubated for 48 hrs by sulforhodamine B assay relative to control; details: HCC 2998, 48 h, read-out: Activity; in short: as §1
# HT-29 = test: Growth inhibition of human HT-29 cells assessed as growth percentage at 10 uM incubated for 48 hrs by sulforhodamine B assay relative to control; details: HT-29, 48 h, read-out: Activity; in short: as §2
# SF-539 = test: Growth inhibition of human SF539 cells assessed as growth percentage at 10 uM incubated for 48 hrs by sulforhodamine B assay relative to control; details: SF-539, 48 h, read-out: Activity
# In short: (§3)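 NCI-60 single-dose screen. Cells were grown in RPMI 1640 with 5% FBS and 2 mM L-glutamine and plated at 5,000–40,000 cells/well. After an overnight preincubation at 37 °C in 5% CO2, compound was added at a final 10 µM from a DMSO stock, with DMSO/PBS controls. After 48 h, cells were TCA-fixed and stained with 0.4% SRB, and absorbance was read at 515 nm. Growth is given as a percentage of untreated control.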
# SNB-19 = test: Growth inhibition of human SNB19 cells assessed as growth percentage at 10 uM incubated for 48 hrs by sulforhodamine B assay relative to control; details: SNB-19, 48 h, read-out: Activity; in short: as §3
# MDA-MB-435 = test: Growth inhibition of human MDA-MB-435 cells assessed as growth percentage at 10 uM incubated for 48 hrs by sulforhodamine B assay relative to control; details: MDA-MB-435, 48 h, read-out: Activity; in short: as §2
# SK-MEL-28 = test: Growth inhibition of human SK-MEL-28 cells assessed as growth percentage at 10 uM incubated for 48 hrs by sulforhodamine B assay relative to control; details: SK-MEL-28, 48 h, read-out: Activity; in short: as §3
# IGROV-1 = test: Growth inhibition of human IGROV1 cells assessed as growth percentage at 10 uM incubated for 48 hrs by sulforhodamine B assay relative to control; details: IGROV-1, 48 h, read-out: Activity; in short: as §2
# OVCAR-3 = test: Growth inhibition of human OVCAR3 cells assessed as growth percentage at 10 uM incubated for 48 hrs by sulforhodamine B assay relative to control; details: OVCAR-3, 48 h, read-out: Activity; in short: as §2
# OVCAR-8 = test: Growth inhibition of human OVCAR8 cells assessed as growth percentage at 10 uM incubated for 48 hrs by sulforhodamine B assay relative to control; details: OVCAR-8, 48 h, read-out: Activity; in short: as §3
# NCI/ADR-RES = test: Growth inhibition of human NCI/ADR-RES cells assessed as growth percentage at 10 uM incubated for 48 hrs by sulforhodamine B assay relative to control; details: read-out: Activity; in short: as §2
# 786-0 = test: Growth inhibition of human 786-0 cells assessed as growth percentage at 10 uM incubated for 48 hrs by sulforhodamine B assay relative to control; details: 786-0, 48 h, read-out: Activity; in short: as §1
# CAKI-1 = test: Growth inhibition of human Caki1 cells assessed as growth percentage at 10 uM incubated for 48 hrs by sulforhodamine B assay relative to control; details: CAKI-1, 48 h, read-out: Activity; in short: as §1
# RXF 393 = test: Growth inhibition of human RXF393 cells assessed as growth percentage at 10 uM incubated for 48 hrs by sulforhodamine B assay relative to control; details: RXF 393, 48 h, read-out: Activity; in short: as §3
# TK-10 = test: Growth inhibition of human TK10 cells assessed as growth percentage at 10 uM incubated for 48 hrs by sulforhodamine B assay relative to control; details: TK-10, 48 h, read-out: Activity; in short: as §3
# UO-31 = test: Growth inhibition of human UO31 cells assessed as growth percentage at 10 uM incubated for 48 hrs by sulforhodamine B assay relative to control; details: UO-31, 48 h, read-out: Activity; in short: as §3
# DU-145 = test: Growth inhibition of human DU145 cells assessed as growth percentage at 10 uM incubated for 48 hrs by sulforhodamine B assay relative to control; details: DU-145, 48 h, read-out: Activity; in short: as §1
# MCF7 = test: Growth inhibition of human MCF7 cells assessed as growth percentage at 10 uM incubated for 48 hrs by sulforhodamine B assay relative to control; details: MCF7, 48 h, read-out: Activity; in short: as §2
# Hs-578T = test: Growth inhibition of human Hs 578T cells assessed as growth percentage at 10 uM incubated for 48 hrs by sulforhodamine B assay relative to control; details: read-out: Activity; in short: as §2
# BT-549 = test: Growth inhibition of human BT549 cells assessed as growth percentage at 10 uM incubated for 48 hrs by sulforhodamine B assay relative to control; details: BT-549, 48 h, read-out: Activity; in short: as §1
# T47D = test: Growth inhibition of human T47D cells assessed as growth percentage at 10 uM incubated for 48 hrs by sulforhodamine B assay relative to control; details: read-out: Activity; in short: as §3
# MDA-MB-468 = test: Growth inhibition of human MDA-MB-468 cells assessed as growth percentage at 10 uM incubated for 48 hrs by sulforhodamine B assay relative to control; details: MDA-MB-468, 48 h, read-out: Activity; in short: as §2
Structure (SMILES),growth at 10 µM (CCRF-CEM),growth at 10 µM (MOLT-4),growth at 10 µM (HOP-92),growth at 10 µM (NCI-H23),growth at 10 µM (COLO 205),growth at 10 µM (HCC 2998),growth at 10 µM (HT-29),growth at 10 µM (SF-539),growth at 10 µM (SNB-19),growth at 10 µM (MDA-MB-435),growth at 10 µM (SK-MEL-28),growth at 10 µM (IGROV-1),growth at 10 µM (OVCAR-3),growth at 10 µM (OVCAR-8),growth at 10 µM (NCI/ADR-RES),growth at 10 µM (786-0),growth at 10 µM (CAKI-1),growth at 10 µM (RXF 393),growth at 10 µM (TK-10),growth at 10 µM (UO-31),also measured
CC(=O)C1=C(C)NC(=O)NC1c1ccc2c(c1)OCO2 (racemic),98.5%,103%,102%,101%,104%,107%,104%,102%,95.4%,105%,115%,103%,115%,103%,106%,105%,91.4%,95.2%,103%,83.4%,growth at 10 µM (DU-145): 118%; growth at 10 µM (MCF7): 96.9%; growth at 10 µM (Hs-578T): 111%; growth at 10 µM (BT-549): 112%; growth at 10 µM (T47D): 91.8%; growth at 10 µM (MDA-MB-468): 105%
CC1=C(C(=O)c2ccccc2)C(c2ccc3c(c2)OCO3)NC(=S)N1 (racemic),41.2%,36.6%,92.3%,48%,47.6%,62.2%,18.5%,36.4%,63.8%,-49.5%,70.9%,46.1%,12.9%,46.7%,43.3%,58.9%,35.6%,59.5%,66%,55.7%,growth at 10 µM (DU-145): 78.7%; growth at 10 µM (MCF7): 22%; growth at 10 µM (Hs-578T): 23.4%; growth at 10 µM (BT-549): 50.6%; growth at 10 µM (T47D): 67.9%; growth at 10 µM (MDA-MB-468): 54.3%
O=C1C2=C(NC(=S)NC2c2ccc3c(c2)OCO3)c2ccccc21 (racemic),108%,104%,95%,98.5%,113%,106%,108%,105%,100%,107%,123%,104%,113%,102%,103%,108%,87.4%,107%,102%,77%,growth at 10 µM (DU-145): 112%; growth at 10 µM (MCF7): 96.8%; growth at 10 µM (Hs-578T): 96.8%; growth at 10 µM (BT-549): 101%; growth at 10 µM (T47D): 99%; growth at 10 µM (MDA-MB-468): 108%
CC1=C(C(=O)c2ccccc2)C(c2ccc3c(c2)OCO3)NC(=O)N1 (racemic),98.5%,103%,92.4%,107%,114%,111%,105%,99.7%,101%,90.1%,117%,90.6%,106%,99.3%,103%,99.5%,91.1%,109%,99%,80.6%,growth at 10 µM (DU-145): 105%; growth at 10 µM (MCF7): 97.5%; growth at 10 µM (Hs-578T): 102%; growth at 10 µM (BT-549): 95.6%; growth at 10 µM (T47D): 91.2%; growth at 10 µM (MDA-MB-468): 109%
O=C1NC2=C(C(=O)c3ccccc32)C(c2ccc3c(c2)OCO3)N1 (racemic),103%,104%,99%,104%,115%,107%,107%,94.7%,97.9%,105%,114%,104%,115%,102%,109%,106%,90.9%,98.8%,96.1%,85.4%,growth at 10 µM (DU-145): 114%; growth at 10 µM (MCF7): 96.5%; growth at 10 µM (Hs-578T): 98.8%; growth at 10 µM (BT-549): 102%; growth at 10 µM (T47D): 95%; growth at 10 µM (MDA-MB-468): 114%
CC1(C)CC(=O)C2=C(C1)NC(=O)NC2c1ccc2c(c1)OCO2 (racemic),111%,95.9%,112%,104%,125%,109%,114%,106%,108%,106%,111%,97.9%,115%,104%,104%,105%,93.9%,118%,106%,84.6%,growth at 10 µM (DU-145): 107%; growth at 10 µM (MCF7): 98.3%; growth at 10 µM (Hs-578T): 113%; growth at 10 µM (BT-549): 109%; growth at 10 µM (T47D): 106%; growth at 10 µM (MDA-MB-468): 118%
CC(=O)C1=C(C)Nc2nc3ccccc3n2C1c1ccc2c(c1)OCO2 (racemic),94.8%,102%,91%,106%,114%,111%,105%,99.7%,99.6%,93.1%,107%,106%,105%,98.6%,102%,100%,88.3%,108%,104%,89.3%,growth at 10 µM (DU-145): 109%; growth at 10 µM (MCF7): 96.4%; growth at 10 µM (Hs-578T): 99.8%; growth at 10 µM (BT-549): 102%; growth at 10 µM (T47D): 86.3%; growth at 10 µM (MDA-MB-468): 109%
